Results collected from several papers.
Each line is one published result; the experiments were not run side by side.
Target: Death-associated protein kinase 2 (DAPK2, Homo sapiens, UniProt Q9UIK4)

COc1cc(-c2cn(C3CCc4c(F)cccc4N(CC(F)(F)F)C3=O)nn2)ccc1-n1cnc(C)c1 (stereo not shown) has a remaining binding of 100% (cell-free assay; competition with immobilised ligand; 1 µM).
CCN(CC)c1ccc(C2=NNC(=O)CC2C)cc1[N+](=O)[O-] (stereo not shown) gave a remaining activity of 99% (enzyme activity; inhibitor; 10 µM).
The remaining binding of O=C(Nc1ccc(Oc2ccc(F)cc2)cc1)N1CCc2ncccc2[C@H]1c1ccc(F)cc1 is reported as 100% (cell-free assay; competition with immobilised ligand; 1 µM).
COc1cc(Cl)c(C(=O)N[C@@H](CN[C@H]2CC[C@@H](N)CC2)Cc2ccc(C#N)cc2)cc1-c1ccc(CN[C@H](C)c2ccc(C)cc2)o1 has a remaining activity of 123% (enzyme activity; inhibitor; 1 µM).
With Cc1ccc(C(=O)Nc2ccc(CN3CCN(C)CC3)c(C(F)(F)F)c2)cc1C#Cc1cnc2cccnn12 the remaining activity was 100% (enzyme activity; inhibitor; 23.5 nM).
The remaining activity of Cc1sc(C(=O)NC2COC2)cc1-n1cc(NC(=O)Nc2c(F)cccc2Cl)cn1 is reported as 99.5% (enzyme activity; inhibitor; 10 µM).
With CNC(=O)c1cc(Oc2ccc(NC(=O)Nc3ccc(Cl)c(C(F)(F)F)c3)cc2)ccn1 the inhibition was 5% (enzyme activity; inhibitor; 0.3 µM).
For N#CCCc1ccc2c(c1)-c1[nH]c3ccc([N+](=O)[O-])cc3c1CC(=O)N2, the remaining signal was 96.5% (cell-free assay; 0.5 µM).
CC(C)(C)c1nc(-c2cccc(NS(=O)(=O)c3c(F)cccc3F)c2F)c(-c2ccnc(N)n2)s1 has a remaining activity of 92% (enzyme activity; inhibitor; radiometric; 1 µM).
The remaining binding of C[C@@H]1CN(c2cc(-c3nn(C)c4ccc(OC5(C)CC5)cc34)ncn2)C[C@H](C)O1 is reported as 89% (cell-free assay; competition with immobilised ligand; 1 µM).
O=C1NC(=O)c2cc(Nc3ccc(F)cc3)c(Nc3ccc(F)cc3)cc21 gave a remaining signal of 96.7% (cell-free assay; 0.5 µM).
For Cc1cc(NC(=O)c2cccc3cc(-c4cccc5[nH]nc(N)c45)ccc23)ccc1F, the activity vs control was 96% (enzyme activity; inhibitor; 0.1 µM).
CC(C)(O)c1cncc(-c2nc3ccc(F)cc3n2C2CC2)c1 has a remaining binding of 100% (cell-free assay; competition with immobilised ligand; 1 µM).
CCCOc1ccc(OC)c(F)c1C(=O)c1ccc(C(=O)N[C@@H]2CNC[C@H]2NC(=O)c2ccc3[nH]ncc3c2)cc1 gave a remaining activity of 84% (enzyme activity; inhibitor; 10 µM).
CO[C@@H](C)c1c(Nc2ccc([C@@H](N(C)C(=O)C3CCS(=O)(=O)CC3)C(F)(F)F)cc2)cnc2cc(Cl)nn12 has a remaining binding of 41% (binding; competition with immobilised ligand; 1 µM).
Cc1ccc(Nc2nccc(N(C)c3ccc4c(C)n(C)nc4c3)n2)cc1S(N)(=O)=O has an inhibition of 1% (enzyme activity; inhibitor; 0.3 µM).
